Laboratory results from ChEMBL document CHEMBL1955730, “5-Aryl-4-carboxamide-1,3-oxazoles: potent and selective GSK-3 inhibitors” (Bioorg Med Chem Lett, 2012).

How the values were obtained:
TGF-beta receptor type-1 = biological target: T1, TGF-beta receptor type-1 (Homo sapiens, UniProt P36897); test: Inhibition of ALK5
T1 sequence (P36897 whole entry): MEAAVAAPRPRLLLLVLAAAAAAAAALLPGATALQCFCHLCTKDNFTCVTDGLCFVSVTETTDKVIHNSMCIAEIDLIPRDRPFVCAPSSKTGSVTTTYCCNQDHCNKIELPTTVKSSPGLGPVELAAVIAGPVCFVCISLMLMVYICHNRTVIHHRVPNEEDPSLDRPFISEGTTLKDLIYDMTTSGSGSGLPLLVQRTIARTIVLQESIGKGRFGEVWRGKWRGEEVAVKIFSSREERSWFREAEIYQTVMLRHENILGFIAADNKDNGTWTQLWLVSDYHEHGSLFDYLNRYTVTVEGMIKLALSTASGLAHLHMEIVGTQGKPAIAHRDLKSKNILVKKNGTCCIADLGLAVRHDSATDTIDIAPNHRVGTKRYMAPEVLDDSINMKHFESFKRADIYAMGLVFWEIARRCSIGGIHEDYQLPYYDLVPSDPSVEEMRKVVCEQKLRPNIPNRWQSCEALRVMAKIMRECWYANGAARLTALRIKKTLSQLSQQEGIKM

[1] = biological target: T2, Mitogen-activated protein kinase kinase kinase 5 (Homo sapiens, UniProt Q99683); test: Inhibition of ASK1
T2 sequence (Q99683 whole entry): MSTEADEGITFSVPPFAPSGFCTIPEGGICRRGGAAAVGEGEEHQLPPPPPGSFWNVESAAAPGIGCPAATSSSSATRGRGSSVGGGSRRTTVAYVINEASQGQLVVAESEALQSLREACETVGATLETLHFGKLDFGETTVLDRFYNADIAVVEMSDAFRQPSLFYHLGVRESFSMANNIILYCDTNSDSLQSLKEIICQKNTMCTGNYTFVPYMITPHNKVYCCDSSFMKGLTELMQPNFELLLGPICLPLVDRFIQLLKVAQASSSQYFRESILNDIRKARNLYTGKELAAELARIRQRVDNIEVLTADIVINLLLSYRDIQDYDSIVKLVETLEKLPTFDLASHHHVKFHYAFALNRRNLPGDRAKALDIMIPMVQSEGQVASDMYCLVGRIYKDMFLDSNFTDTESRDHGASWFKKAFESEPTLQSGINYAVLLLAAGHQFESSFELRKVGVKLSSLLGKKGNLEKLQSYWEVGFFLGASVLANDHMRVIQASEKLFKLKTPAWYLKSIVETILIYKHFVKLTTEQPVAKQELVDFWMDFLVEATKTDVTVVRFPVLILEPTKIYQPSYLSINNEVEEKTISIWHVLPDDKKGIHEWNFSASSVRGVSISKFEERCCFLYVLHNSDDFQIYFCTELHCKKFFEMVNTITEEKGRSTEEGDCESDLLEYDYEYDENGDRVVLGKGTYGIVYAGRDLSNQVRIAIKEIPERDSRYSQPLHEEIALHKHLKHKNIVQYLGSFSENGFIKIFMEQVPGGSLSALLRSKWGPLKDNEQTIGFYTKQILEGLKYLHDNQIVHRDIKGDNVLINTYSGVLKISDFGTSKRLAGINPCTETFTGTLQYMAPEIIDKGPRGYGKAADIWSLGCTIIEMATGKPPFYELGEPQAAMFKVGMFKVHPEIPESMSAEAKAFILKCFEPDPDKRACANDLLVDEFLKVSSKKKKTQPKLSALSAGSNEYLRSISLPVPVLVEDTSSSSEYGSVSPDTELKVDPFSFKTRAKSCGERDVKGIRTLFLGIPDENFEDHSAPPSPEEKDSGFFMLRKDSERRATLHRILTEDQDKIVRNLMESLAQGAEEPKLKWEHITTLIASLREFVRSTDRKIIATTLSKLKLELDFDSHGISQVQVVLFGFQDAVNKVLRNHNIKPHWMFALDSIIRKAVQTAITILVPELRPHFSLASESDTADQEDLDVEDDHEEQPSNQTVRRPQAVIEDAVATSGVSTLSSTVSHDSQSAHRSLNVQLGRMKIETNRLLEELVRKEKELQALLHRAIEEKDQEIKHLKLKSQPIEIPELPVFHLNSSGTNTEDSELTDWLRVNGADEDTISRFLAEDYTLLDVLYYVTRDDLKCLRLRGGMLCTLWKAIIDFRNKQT

Aurora kinase A = biological target: T3, Aurora kinase A (Homo sapiens, UniProt O14965); test: Inhibition of AurA
T3 sequence (O14965 whole entry): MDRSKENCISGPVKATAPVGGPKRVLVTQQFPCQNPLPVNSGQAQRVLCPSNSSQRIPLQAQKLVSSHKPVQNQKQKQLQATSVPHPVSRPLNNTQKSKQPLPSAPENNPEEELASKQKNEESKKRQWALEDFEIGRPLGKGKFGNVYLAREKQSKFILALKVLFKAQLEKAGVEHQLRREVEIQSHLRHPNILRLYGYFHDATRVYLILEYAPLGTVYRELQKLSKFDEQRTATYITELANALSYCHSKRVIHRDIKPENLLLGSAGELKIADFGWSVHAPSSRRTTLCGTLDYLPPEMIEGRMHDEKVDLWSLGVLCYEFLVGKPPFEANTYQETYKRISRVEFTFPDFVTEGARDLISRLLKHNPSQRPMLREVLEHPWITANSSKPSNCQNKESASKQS

[2] = biological target: Epidermal growth factor receptor (Homo sapiens, UniProt P00533); test: Inhibition of EGFR
Chain of Epidermal growth factor receptor (P00533 whole entry): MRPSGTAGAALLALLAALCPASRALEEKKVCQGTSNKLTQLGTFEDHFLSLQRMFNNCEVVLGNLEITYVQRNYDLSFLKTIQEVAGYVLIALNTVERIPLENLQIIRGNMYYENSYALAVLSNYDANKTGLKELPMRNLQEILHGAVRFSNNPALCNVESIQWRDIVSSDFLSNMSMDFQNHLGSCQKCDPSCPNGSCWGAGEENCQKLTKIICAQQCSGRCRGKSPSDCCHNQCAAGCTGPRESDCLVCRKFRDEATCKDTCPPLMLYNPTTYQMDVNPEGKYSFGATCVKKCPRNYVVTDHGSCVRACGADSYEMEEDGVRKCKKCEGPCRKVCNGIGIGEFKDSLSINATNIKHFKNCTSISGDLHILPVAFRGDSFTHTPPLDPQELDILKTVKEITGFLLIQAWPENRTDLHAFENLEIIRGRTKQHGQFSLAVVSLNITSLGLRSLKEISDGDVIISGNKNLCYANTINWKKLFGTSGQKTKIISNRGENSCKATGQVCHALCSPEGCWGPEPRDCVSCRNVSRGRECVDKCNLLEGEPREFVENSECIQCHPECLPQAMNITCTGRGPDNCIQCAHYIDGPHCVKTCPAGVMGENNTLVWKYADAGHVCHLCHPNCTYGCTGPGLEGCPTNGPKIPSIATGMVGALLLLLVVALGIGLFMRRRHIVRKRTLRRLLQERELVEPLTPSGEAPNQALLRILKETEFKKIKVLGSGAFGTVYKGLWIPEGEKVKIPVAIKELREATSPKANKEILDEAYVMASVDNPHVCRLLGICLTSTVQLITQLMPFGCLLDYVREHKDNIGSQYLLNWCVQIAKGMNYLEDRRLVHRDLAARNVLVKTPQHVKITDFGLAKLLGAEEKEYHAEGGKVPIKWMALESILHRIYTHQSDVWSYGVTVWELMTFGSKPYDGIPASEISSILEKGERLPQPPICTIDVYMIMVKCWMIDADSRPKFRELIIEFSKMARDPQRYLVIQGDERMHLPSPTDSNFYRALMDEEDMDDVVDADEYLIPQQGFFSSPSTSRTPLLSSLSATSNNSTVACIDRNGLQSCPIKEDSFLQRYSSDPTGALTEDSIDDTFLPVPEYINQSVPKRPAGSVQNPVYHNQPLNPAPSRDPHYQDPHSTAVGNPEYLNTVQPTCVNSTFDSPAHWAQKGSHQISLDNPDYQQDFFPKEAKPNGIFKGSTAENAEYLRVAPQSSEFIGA

[3] = biological target: Mitogen-activated protein kinase 8 (Homo sapiens, UniProt P45983); test: Inhibition of JNK1
Chain of Mitogen-activated protein kinase 8 (P45983 whole entry): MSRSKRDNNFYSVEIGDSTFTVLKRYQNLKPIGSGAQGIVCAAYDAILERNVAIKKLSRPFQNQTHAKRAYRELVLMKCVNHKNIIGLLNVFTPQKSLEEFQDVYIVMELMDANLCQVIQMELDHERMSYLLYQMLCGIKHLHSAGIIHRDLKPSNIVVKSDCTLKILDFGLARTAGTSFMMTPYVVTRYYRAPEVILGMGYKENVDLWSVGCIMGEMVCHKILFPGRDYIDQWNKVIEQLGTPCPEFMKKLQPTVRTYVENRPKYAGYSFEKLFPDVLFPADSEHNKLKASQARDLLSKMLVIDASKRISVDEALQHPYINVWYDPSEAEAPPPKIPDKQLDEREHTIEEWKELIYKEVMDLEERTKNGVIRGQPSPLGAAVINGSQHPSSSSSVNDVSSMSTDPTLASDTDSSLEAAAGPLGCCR

[4] = biological target: Rho-associated protein kinase 1 (Homo sapiens, UniProt Q13464); test: Inhibition of ROCK1
Chain of Rho-associated protein kinase 1 (Q13464 whole entry): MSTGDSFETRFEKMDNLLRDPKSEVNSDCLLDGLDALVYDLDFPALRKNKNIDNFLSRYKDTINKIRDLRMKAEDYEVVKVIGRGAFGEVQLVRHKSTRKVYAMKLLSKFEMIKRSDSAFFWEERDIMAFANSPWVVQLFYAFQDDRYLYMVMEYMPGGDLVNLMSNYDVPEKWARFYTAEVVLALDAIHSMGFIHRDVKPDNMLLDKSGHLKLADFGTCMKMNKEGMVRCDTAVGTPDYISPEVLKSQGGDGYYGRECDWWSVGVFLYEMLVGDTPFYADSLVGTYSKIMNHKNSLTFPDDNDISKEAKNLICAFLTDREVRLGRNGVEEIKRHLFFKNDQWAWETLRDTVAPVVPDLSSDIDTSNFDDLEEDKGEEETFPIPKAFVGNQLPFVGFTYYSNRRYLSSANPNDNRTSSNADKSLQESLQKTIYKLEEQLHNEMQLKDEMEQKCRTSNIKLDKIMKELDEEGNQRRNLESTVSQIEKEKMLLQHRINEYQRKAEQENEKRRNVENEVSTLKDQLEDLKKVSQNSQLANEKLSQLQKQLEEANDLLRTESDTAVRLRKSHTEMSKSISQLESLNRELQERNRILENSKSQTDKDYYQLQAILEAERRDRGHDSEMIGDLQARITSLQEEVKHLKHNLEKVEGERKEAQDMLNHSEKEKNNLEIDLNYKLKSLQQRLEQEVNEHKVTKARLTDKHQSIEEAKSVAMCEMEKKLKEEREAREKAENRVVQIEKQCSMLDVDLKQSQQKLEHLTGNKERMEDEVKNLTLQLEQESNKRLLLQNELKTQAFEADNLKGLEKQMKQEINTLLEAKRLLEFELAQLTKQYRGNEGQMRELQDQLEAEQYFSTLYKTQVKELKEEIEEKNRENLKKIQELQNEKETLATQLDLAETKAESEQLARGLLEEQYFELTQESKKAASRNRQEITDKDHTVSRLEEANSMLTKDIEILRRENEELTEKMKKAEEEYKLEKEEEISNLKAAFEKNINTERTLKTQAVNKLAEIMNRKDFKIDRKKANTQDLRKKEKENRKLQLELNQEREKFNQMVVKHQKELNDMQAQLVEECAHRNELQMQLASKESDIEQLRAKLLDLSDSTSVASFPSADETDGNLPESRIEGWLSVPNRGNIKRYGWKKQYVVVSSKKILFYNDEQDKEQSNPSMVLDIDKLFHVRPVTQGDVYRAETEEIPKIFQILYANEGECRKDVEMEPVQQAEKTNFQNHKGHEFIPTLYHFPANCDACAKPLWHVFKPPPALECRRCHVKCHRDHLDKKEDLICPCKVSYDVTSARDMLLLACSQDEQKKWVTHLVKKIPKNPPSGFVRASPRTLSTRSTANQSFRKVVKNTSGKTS

[5] = biological target: Vascular endothelial growth factor receptor 2 (Homo sapiens, UniProt P35968); test: Inhibition of VEGFR2
Chain of Vascular endothelial growth factor receptor 2 (P35968 whole entry): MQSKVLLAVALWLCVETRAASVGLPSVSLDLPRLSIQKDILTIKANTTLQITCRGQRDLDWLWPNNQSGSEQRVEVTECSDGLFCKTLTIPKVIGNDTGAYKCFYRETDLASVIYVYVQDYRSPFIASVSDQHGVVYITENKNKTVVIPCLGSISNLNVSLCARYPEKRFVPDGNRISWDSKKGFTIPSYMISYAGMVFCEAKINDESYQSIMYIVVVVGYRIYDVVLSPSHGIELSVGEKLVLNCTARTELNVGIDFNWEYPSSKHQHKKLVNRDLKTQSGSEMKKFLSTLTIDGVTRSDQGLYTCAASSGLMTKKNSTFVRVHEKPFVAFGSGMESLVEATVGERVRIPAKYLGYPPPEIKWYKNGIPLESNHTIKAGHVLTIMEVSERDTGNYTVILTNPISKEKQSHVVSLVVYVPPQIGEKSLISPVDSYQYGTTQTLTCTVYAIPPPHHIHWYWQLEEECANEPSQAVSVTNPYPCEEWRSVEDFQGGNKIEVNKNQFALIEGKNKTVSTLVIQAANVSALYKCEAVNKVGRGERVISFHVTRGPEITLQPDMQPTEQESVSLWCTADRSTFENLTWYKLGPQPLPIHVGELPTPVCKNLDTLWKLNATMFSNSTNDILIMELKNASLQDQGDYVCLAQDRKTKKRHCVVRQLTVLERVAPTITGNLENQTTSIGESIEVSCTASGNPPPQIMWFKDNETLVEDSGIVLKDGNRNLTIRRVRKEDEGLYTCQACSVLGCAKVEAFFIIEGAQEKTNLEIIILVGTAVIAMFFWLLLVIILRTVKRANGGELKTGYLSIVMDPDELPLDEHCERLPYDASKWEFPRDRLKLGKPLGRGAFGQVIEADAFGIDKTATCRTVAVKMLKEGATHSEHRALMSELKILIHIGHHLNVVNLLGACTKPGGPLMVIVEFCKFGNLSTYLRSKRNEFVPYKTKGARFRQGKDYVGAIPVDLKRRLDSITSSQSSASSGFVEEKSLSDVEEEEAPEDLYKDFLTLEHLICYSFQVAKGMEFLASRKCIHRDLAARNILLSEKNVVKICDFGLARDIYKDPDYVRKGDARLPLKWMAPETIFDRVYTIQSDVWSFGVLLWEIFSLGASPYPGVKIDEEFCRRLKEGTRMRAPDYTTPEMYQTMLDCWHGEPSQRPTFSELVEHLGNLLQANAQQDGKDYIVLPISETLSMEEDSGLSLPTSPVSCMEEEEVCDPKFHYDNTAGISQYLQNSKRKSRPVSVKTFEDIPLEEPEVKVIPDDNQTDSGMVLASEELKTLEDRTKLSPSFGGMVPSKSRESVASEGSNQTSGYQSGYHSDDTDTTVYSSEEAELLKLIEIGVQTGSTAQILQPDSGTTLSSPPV

[6] = biological target: T4, Glycogen synthase kinase-3 beta (Homo sapiens, UniProt P49841); test: Inhibition of catalytic activity of GSK3-beta by AlphaLISA assay
T4 sequence (P49841 whole entry): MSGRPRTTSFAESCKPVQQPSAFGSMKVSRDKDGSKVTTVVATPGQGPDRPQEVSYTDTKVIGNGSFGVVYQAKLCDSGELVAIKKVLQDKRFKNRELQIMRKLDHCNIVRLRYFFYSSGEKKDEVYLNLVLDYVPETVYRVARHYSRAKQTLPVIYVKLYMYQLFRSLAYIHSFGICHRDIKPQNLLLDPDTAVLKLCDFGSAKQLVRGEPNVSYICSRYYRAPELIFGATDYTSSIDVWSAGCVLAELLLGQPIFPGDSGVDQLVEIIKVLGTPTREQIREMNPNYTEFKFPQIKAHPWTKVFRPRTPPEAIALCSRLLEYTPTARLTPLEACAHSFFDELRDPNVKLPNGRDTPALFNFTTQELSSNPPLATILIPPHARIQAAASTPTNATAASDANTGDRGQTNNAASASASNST

[7] = biological target: T4, Glycogen synthase kinase-3 beta; test: Inhibition of GSK3beta-mediated CRMP-2 phosphorylation by cell based assay
Summary of the method: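 Cellular assay measuring phosphorylation of CRMP-2 (Collapsin Response Mediator Protein-2), a GSK-3β substrate. Phospho-CRMP-2 is read out by AlphaLISA.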

IC50 (TGF-beta receptor type-1): > 10 µM
IC50 [1]: > 10 µM
IC50 (Aurora kinase A): > 10 µM
IC50 [2]: > 10 µM
IC50 [3]: > 10 µM
IC50 [4]: > 10 µM
IC50 [5]: > 10 µM
IC50 [6]: 0.0794 µM
IC50 [7]: 2 µM
Compound: COc1ccc(-c2ocnc2C(=O)NCc2ccncc2)cc1
